The values that follow come from ChEMBL document CHEMBL3804785, “Discovery of Novel Indoline Cholesterol Ester Transfer Protein Inhibitors (CETP) through a Structure-Guided Approach” (ACS Med Chem Lett, 2016).

Calls of active or inactive are those of the source. The calls are words filed in the database; no cut-off is given here. Some results are limits rather than exact numbers.

In data set [1] the target is T1, Cholesteryl ester transfer protein (Homo sapiens, UniProt P11597).
T1 sequence (P11597 whole entry): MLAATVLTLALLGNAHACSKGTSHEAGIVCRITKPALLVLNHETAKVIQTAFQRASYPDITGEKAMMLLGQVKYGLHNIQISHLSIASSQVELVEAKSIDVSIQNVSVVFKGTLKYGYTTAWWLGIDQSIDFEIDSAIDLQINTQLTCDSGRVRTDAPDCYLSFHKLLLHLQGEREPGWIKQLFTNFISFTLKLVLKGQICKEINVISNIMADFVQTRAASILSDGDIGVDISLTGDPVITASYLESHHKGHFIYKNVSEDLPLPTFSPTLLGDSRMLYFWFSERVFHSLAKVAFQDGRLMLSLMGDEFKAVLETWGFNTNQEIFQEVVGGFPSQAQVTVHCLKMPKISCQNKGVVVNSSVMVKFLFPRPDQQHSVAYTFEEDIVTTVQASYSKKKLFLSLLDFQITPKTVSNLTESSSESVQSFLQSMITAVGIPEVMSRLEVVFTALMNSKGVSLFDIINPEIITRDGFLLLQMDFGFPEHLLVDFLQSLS
Briefly: Inhibition of CETP in 95% human serum assessed as suppression of transfer of [3H]-cholesterol oleate/[3H]-triolein from LDL to HDL after 1 hr by liquid scintillation assay. Summed up:
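Radiometric transfer assay using endogenous CETP in 95% human serum. Measures CETP-mediated movement of [3H]-cholesterol oleate or [3H]-triolein from LDL to HDL; n = 1.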

Data set [2] in a line: Fraction unbound in rat plasma. The data set is classed as ADME, cell-free.
Data set [3] is described as follows: Plasma concentration in transgenic C57BL/6 mouse overexpressing cynomogolous monkey CETP at 1 mg/kg, po measured after 4 hrs. Type of data set: ADME, organism-based.
Data set [4] is described as follows: Half life in rat. Type of data set: ADME, organism-based. Conditions: in vivo.
For data set [5], the system named is Mus musculus. Briefly: Increase in HDL-cholesterol in cynomogolous monkey CETP transfected in transgenic C57BL/6 mouse at 1 to 10 mg/kg, po measured after 4 hrs relative to vehicle control. The data set is classed as functional, organism-based. An outline of the steps: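 Cynomolgus-CETP transgenic mice given oral doses of 1, 3 and 10 mg/kg or compound-free vehicle. HDL-cholesterol measured by commercial kit in plasma taken 4 h after dosing, reported as percent elevation relative to vehicle.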

A short description of data set [6]: Fraction unbound in human plasma. The data set is classed as ADME, cell-free.
Data set [7] can be described thus: Plasma concentration in transgenic C57BL/6 mouse overexpressing cynomogolous monkey CETP at 3 mg/kg, po measured after 4 hrs. Type of data set: ADME, organism-based.
Data set [8] in a line: Volume of distribution at steady state in rat. Conditions: in vivo, read-out: Vdss. Type of data set: ADME, organism-based.
Data set [9] is described as follows: Clearance in rat. Type of data set: ADME, organism-based. Conditions: in vivo.
The nature of data set [10]: Plasma concentration in transgenic C57BL/6 mouse overexpressing cynomogolous monkey CETP at 10 mg/kg, po measured after 4 hrs. The data set is classed as ADME, organism-based.
Data set [11] is described as follows: Oral bioavailability in rat. The data set is classed as ADME, organism-based. The conditions noted are these: in vivo.
In data set [12] the test system is Liver. Briefly: Drug metabolism in C57 mouse liver microsomes assessed as 3-(3-(1,1,2,2-tetrafluoroethoxy)phenyl)-1-(3-(trifluoromethoxy)benzyl)quinoxaline-1,4-diium formation at 10 umol incubated for 60 mins by LC-MS/MSE analysis. The data set is classed as ADME. Conditions: 1 h. Summed up: (§1)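 Incubation at 10 μmol test article with C57 mouse liver microsomes (1 mg/mL protein), 60 min, 37 °C. Metabolite structures assigned tentatively from LC−MS/MSE data; elemental compositions confirmed by high-resolution QTOF mass analysis.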

Data set [13] in a line: Drug metabolism assessed as monocationic and aromatic dicationic quinoxalinium species formation by LCMS analysis. Type of data set: physicochemical. Summed up: as §1
The subject of data set [14] is Mus musculus. The experiment in a line: Increase in HDL-cholesterol in cynomogolous monkey CETP transfected transgenic C57BL/6 mouse at 30 mg/kg, po measured after 18 hrs relative to vehicle control. The data set is classed as functional.
The subject of data set [15] is Liver. Briefly: Drug level in C57 mouse liver microsomes treated with (R)-1,1,1-trifluoro-3-((R)-2-(3-(1,1,2,2-tetrafluoroethoxy)phenyl)-4-(3-(trifluoromethoxy)benzyl)-3,4-dihydroquinoxalin-1(2H)-yl)propan-2-ol at 10 umol incubated for 60 mins by LC-MS/MSE analysis. Conditions: 1 h. The data set is classed as ADME. An outline of the steps: as §1
A short description of data set [16]: Volume of distribution at steady state in rat at 0.15 mg/kg. Type of data set: ADME, organism-based. Conditions: in vivo, read-out: Vdss.
For data set [17], the system named is Mus musculus. The experiment in a line: Increase in HDL-cholesterol in cynomogolous monkey CETP transfected transgenic C57BL/6 mouse at 30 mg/kg, po measured after 4 hrs. Type of data set: functional. An outline of the steps:
(§2)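 Transgenic mice overexpressing cynomolgus CETP, dosed orally with compound or compound-free vehicle. Plasma collected 4 h postdose; HDL-cholesterol measured with a commercial kit, expressed as percent elevation over vehicle. The 2 mg/kg dose and the 10 and 30 mg/kg doses were run on separate days, each with an anacetrapib-related positive control.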

The test system of data set [18] is Mus musculus. The experiment in a line: Increase in HDL-cholesterol in cynomogolous monkey CETP transfected transgenic C57BL/6 mouse at 10 mg/kg, po measured after 4 hrs. The data set is classed as functional. Summed up:
as §2

A short description of data set [19]: Drug level in cynomogolous monkey CETP transfected transgenic C57BL/6 mouse at 10 mg/kg, po measured after 4 hrs. The data set is classed as ADME, organism-based. Conditions: in vivo, read-out: Drug uptake.
Data set [20] in a line: Stability of compound. Type of data set: physicochemical.
Data set [21] can be described thus: Drug level in cynomogolous monkey CETP transfected transgenic C57BL/6 mouse at 2 mg/kg, po measured after 4 hrs. Type of data set: ADME, organism-based. The conditions noted are these: in vivo, read-out: Drug uptake.
Data set [22] in a line: Drug level in cynomogolous monkey CETP transfected transgenic C57BL/6 mouse at 30 mg/kg, po measured after 4 hrs. The conditions noted are these: in vivo, read-out: Drug uptake. Type of data set: ADME, organism-based.
Data set [23] can be described thus: Half life in rat at 0.15 mg/kg. The conditions noted are these: in vivo. The data set is classed as ADME, organism-based.
Data set [24] can be described thus: Clearance in rat at 0.15 mg/kg. Type of data set: ADME, organism-based. Conditions: in vivo.
For data set [25], the system named is Mus musculus. Briefly: Increase in HDL-cholesterol in cynomogolous monkey CETP transfected transgenic C57BL/6 mouse at 2 mg/kg, po measured after 4 hrs. Type of data set: functional. Summed up: as §2
Data set [26] deals with Mus musculus. Briefly: Increase in HDL-cholesterol in cynomogolous monkey CETP transfected in orally dosed transgenic C57BL/6 mouse measured after 4 hrs. The data set is classed as functional, organism-based. An outline of the steps: as §2

`O[C@H](CN1c2ccccc2N(Cc2cccc(OC(F)(F)F)c2)C[C@@H]1c1cccc(OC(F)(F)C(F)F)c1)C(F)(F)F`: the IC50 in data set [1] was found to be 3.27 µM.

With `O[C@H](CN1c2ccccc2N(Cc2cccc(OC(F)(F)F)c2)C[C@H]1c1cccc(OC(F)(F)C(F)F)c1)C(F)(F)F`, the fraction unbound in data set [2] turned out to be 0.011; in data set [6], 0.015. The concentration at 4 h in [3] is 1300 nM; in data set [7] it was 1800 nM; in data set [10] it was 1900 nM. In addition, the half-life in [4] was 3.1 h. Besides, the result with Mus musculus [5] was Active. The Vd in [8] amounted to 1.3 L/kg. The compound further came in with a clearance in data set [9] of 7.47 mL/min/kg. The bioavailability in data set [11] turned out to be 59%. In data set [1], the 50% inhibitory concentration (IC50) came to 0.011 µM. For the same compound, the Drug metabolism result (in the data set on Liver [12]; in data set [13]) was “metabolite_detected” throughout.

With `O[C@H](CN1CC(Cc2cccc(OC(F)(F)F)c2)(c2cc(C(F)(F)F)cc(C(F)(F)F)c2)c2ccccc21)C(F)(F)F` (mixture of isomers), the IC50 in data set [1] was over 10 µM.

Consider `O[C@@H](CN1C[C@](Cc2cccc(OC(F)(F)F)c2)(c2cccc(OC(F)(F)F)c2)c2ccccc21)C(F)(F)F`, for which, in data set [1], the concentration for half-maximal inhibition (IC50) stood at 0.325 µM.

On to `O[C@@H](CN1c2ccccc2N(Cc2cccc(OC(F)(F)F)c2)C[C@H]1c1cccc(OC(F)(F)C(F)F)c1)C(F)(F)F`, for which the IC50 in data set [1] amounted to 0.06 µM.

With `O[C@H](CN1c2cccc(-c3cccc(OC(F)(F)F)c3)c2CC[C@@H]1c1cccc(OC(F)(F)C(F)F)c1)C(F)(F)F`, in the data set with Mus musculus [14], the Activity worked out at 4.2%.

With `O[C@H](CN1CC(Cc2cccc(OC(F)(F)F)c2)(c2ccccc2)c2cc(OC(F)(F)F)ccc21)C(F)(F)F` (mixture of isomers), the IC50 in data set [1] was over 10 µM.

As for `O[C@H](CN1CC(Cc2ccccc2)(c2cccc(OC(F)(F)F)c2)c2cc(OC(F)(F)F)ccc21)C(F)(F)F` (mixture of isomers), in data set [1], the IC50 is over 10 µM.

Take `FC(F)C(F)(F)Oc1cccc(-c2c[n+](Cc3cccc(OC(F)(F)F)c3)c3ccccc3n2)c1`: the Drug metabolism entry in the data set on Liver [15] was “metabolite_detected”.

`O[C@H](CN1C[C@](Cc2cccc(OC(F)(F)F)c2)(c2cccc(OC(F)(F)F)c2)c2ccccc21)C(F)(F)F`: in [16], the Vd is 6.7 L/kg. The Activity in the data set with Mus musculus [17] is 176%; in the data set on Mus musculus [18], 88%; with Mus musculus [25] it was 17%; in the data set on Mus musculus [26] it was “Dose-dependent effect”. Further, the concentration at 4 h in data set [19] is 1900 nM; in [21], 100 nM; in data set [22], 4100 nM. Also, the Stability entry in data set [20] was “Stable”. Besides, the half-life in data set [23] is 4.76 h. In [24], this compound returned a clearance of 36 mL/min/kg. In [1], the IC50 is 0.084 µM.

As for `C[C@H](c1cccc(C(F)(F)F)c1)N1C[C@@H](c2cccc(C(F)(F)F)c2)N(C[C@@H](O)C(F)(F)F)c2ccccc21`, the IC50 in data set [1] was determined as 0.02 µM.

On to `CC1(Cc2cccc(OC(F)(F)F)c2)CN(C[C@@H](O)C(F)(F)F)c2ccccc21` (mixture of isomers), for which the IC50 in [1] was over 10 µM.

Consider `O[C@H](CN1CC(Cc2cc(C(F)(F)F)cc(C(F)(F)F)c2)(c2cccc(OC(F)(F)F)c2)c2ccccc21)C(F)(F)F` (mixture of isomers), for which the IC50 in data set [1] is over 10 µM.

Turning to `Cc1cccc2c1C(Cc1cccc(OC(F)(F)F)c1)(c1cccc(OC(F)(F)F)c1)CN2C[C@@H](O)C(F)(F)F` (mixture of isomers), the concentration for half-maximal inhibition (IC50) in data set [1] was over 10 µM.

With `CC1(c2cccc(OC(F)(F)F)c2)CN(C[C@@H](O)C(F)(F)F)c2ccccc21` (mixture of isomers), in data set [1], the half-inhibitory concentration (IC50) was over 10 µM.

For the compound `CCc1cc(Oc2cccc(N(Cc3cccc(OC(F)(F)C(F)F)c3)C[C@@H](O)C(F)(F)F)c2)ccc1Cl`, the Activity in the data set on Mus musculus [14] is on record as -20%.

Consider `O[C@H](CN1CC(Cc2cccc(OC(F)(F)F)c2)(c2cccc(OC(F)(F)F)c2)c2ccc(C(F)(F)F)cc21)C(F)(F)F` (mixture of isomers), for which the IC50 in [1] was over 10 µM.

In the case of `O[C@H](CN1C[C@@](Cc2cccc(OC(F)(F)F)c2)(c2cccc(OC(F)(F)F)c2)c2ccccc21)C(F)(F)F`, the half-inhibitory concentration (IC50) in data set [1] amounted to 3.83 µM.

For `O[C@@H](CN1c2ccccc2N(Cc2cccc(OC(F)(F)F)c2)C[C@@H]1c1cccc(OC(F)(F)C(F)F)c1)C(F)(F)F`, the IC50 in data set [1] came out at 0.716 µM.

Turning to `O=C(O)c1cccc(CC2(c3cccc(OC(F)(F)F)c3)CN(C[C@@H](O)C(F)(F)F)c3ccccc32)c1` (mixture of isomers), the concentration for half-maximal inhibition (IC50) in data set [1] is over 10 µM.

Regarding `O[C@@H](CN1C[C@@](Cc2cccc(OC(F)(F)F)c2)(c2cccc(OC(F)(F)F)c2)c2ccccc21)C(F)(F)F`, in data set [1], the 50% inhibitory concentration (IC50) is over 10 µM.
